Reference: ChEMBL document CHEMBL4422659, “Discovery of novel 4-phenyl-2-(pyrrolidinyl)nicotinamide derivatives as potent Nav1.1 activators” (Bioorg Med Chem Lett, 2019)

Tests used:
[1] = biological target: Sodium channel protein type 1 subunit alpha (Homo sapiens) (UniProt P35498); assay: Activation of human Nav1.1 expressed in T-Rex-CHO cells assessed as change in decay time constant of channel currents at 3 uM at holding potential of -120 mV by automated patch-clamp electrophysiology assay relative to control; format: cell-based
Method in brief: (§1)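 Human Nav1.1 stably expressed in CHO cells; inactivation current decay time constant (tau) measured on IonWorks automated patch platform; tau given as % of control; mean of N=5 unless noted, standard deviation reported.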

[2] = biological target: Sodium channel protein type 1 subunit alpha (Homo sapiens) (UniProt P35498); assay: Activation of human Nav1.1 expressed in T-Rex-CHO cells assessed as change in decay time constant of channel currents at 1 uM by Q-patch assay relative to control; format: cell-based
Method in brief: (§2)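 Human Nav1.1 in CHO cells, Q-patch automated patch clamp; current decay time constant (tau) and top current ratio expressed as % of control; mean of N=4 unless noted, standard deviation reported.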

[3] = biological target: Sodium channel protein type 1 subunit alpha (Homo sapiens) (UniProt P35498); assay: Activation of human Nav1.1 expressed in T-Rex-CHO cells assessed as change in decay time constant of channel currents at 0.3 uM by Q-patch assay relative to control; format: cell-based; method in brief: as §2
[4] = biological target: Sodium channel protein type 1 subunit alpha (Homo sapiens) (UniProt P35498); assay: Activation of human Nav1.1 expressed in T-Rex-CHO cells assessed as change in decay time constant of channel currents at 1 uM at holding potential of -120 mV by automated patch-clamp electrophysiology assay relative to control; format: cell-based; method in brief: as §1
[5] = biological target: Sodium channel protein type 1 subunit alpha (Homo sapiens) (UniProt P35498); assay: Activation of human Nav1.1 expressed in T-Rex-CHO cells assessed as change in decay time constant of channel currents at 10 uM at holding potential of -120 mV by automated patch-clamp electrophysiology assay relative to control; format: cell-based; method in brief: as §1
[6] = biological target: Sodium channel protein type 1 subunit alpha (Homo sapiens) (UniProt P35498); assay: Activation of human Nav1.1 expressed in T-Rex-CHO cells assessed as change in decay time constant of channel currents at 30 uM at holding potential of -120 mV by automated patch-clamp electrophysiology assay relative to control; format: cell-based; method in brief: as §1
[7] = biological target: Sodium channel protein type 1 subunit alpha (Homo sapiens) (UniProt P35498); assay: Activation of human Nav1.1 expressed in T-Rex-CHO cells assessed as change in decay time constant of channel currents at 3 uM by Q-patch assay relative to control; format: cell-based; method in brief: as §2
[8] = biological target: Sodium channel protein type 1 subunit alpha (Homo sapiens) (UniProt P35498); assay: Activation of human Nav1.1 expressed in T-Rex-CHO cells assessed as change in decay time constant of channel currents at 10 uM by Q-patch assay relative to control; format: cell-based; method in brief: as §2
[9] = 1-octanol/water partition co-efficient, log D of the compound at pH 7.4 by chromatographic analysis; format: physicochemical
[10] = Aqueous solubility of compound at pH 6.8 by UV absorbance method; format: physicochemical; details: buffer
Method in brief: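 Solubility determined at pH 6.8.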

[11] = biological target: Sodium channel protein type 1 subunit alpha (Homo sapiens) (UniProt P35498); assay: Activation of human Nav1.1 expressed in T-Rex-CHO cells assessed as change in top peak current at 1 uM by Q-patch assay relative to control; format: cell-based; method in brief: as §2
[12] = biological target: Sodium channel protein type 1 subunit alpha (Homo sapiens) (UniProt P35498); assay: Activation of human Nav1.1 expressed in T-Rex-CHO cells assessed as change in top peak current at 3 uM by Q-patch assay relative to control; format: cell-based; method in brief: as §2
[13] = biological target: Sodium channel protein type 1 subunit alpha (Homo sapiens) (UniProt P35498); assay: Activation of human Nav1.1 expressed in T-Rex-CHO cells assessed as change in top peak current at 10 uM by Q-patch assay relative to control; format: cell-based; method in brief: as §2
[14] = biological target: Sodium channel protein type 1 subunit alpha (Homo sapiens) (UniProt P35498); assay: Activation of human Nav1.1 expressed in T-Rex-CHO cells assessed as change in decay time constant of channel currents at 0.3 uM at holding potential of -120 mV by automated patch-clamp electrophysiology assay relative to control; format: cell-based; method in brief: as §1

Activity [1] [%]	Activity [4] [%]	Activity [5] [%]	Structure (SMILES)	further results
391	135		CC(C)c1ccc(NC(=O)c2c(-c3ccccc3F)ncnc2N2CC[C@H](F)C2)cn1	Activity [2]: 1400%; Activity [3]: 711%
374		767	CC(C)c1ccc(NC(=O)c2c(-c3ccc(Cl)cc3)ccnc2N2CCOCC2)cn1	
258		370	CC(C)c1ccc(NC(=O)c2c(-c3ccc(Cl)cc3)ncnc2N2CCOCC2)cn1	Activity [6]: 555%; Activity [2]: 198%; Activity [7]: 731%; Activity [8]: 774%; chromatographic logD [9]: 2.97; solubility [10]: > 100 µg/mL; Activity [11]: 113%; Activity [12]: 115%; Activity [13]: 131%
184		131	CC(C)c1ccc(NC(=O)c2c(-c3ccc(Cl)cc3)ncnc2N2CCC(F)(F)C2)cn1	
87	80		CC(C)c1ccc(NC(=O)c2c(-c3ccn(C)n3)ncnc2N2CC[C@H](F)C2)cn1	
96		74	CCN(CC)c1ncnc(-c2ccc(Cl)cc2)c1C(=O)Nc1ccc(C(C)C)nc1	
115	80		CC(C)c1ccc(NC(=O)c2c(-c3ccoc3)ncnc2N2CC[C@H](F)C2)cn1	
145		162	CC(C)c1ccc(NC(=O)c2c(-c3ccc(Cl)cc3)ncnc2N2CC[C@@H](F)C2)cn1	
	124		CC(C)c1ccc(NC(=O)c2c(-c3cc(F)ccc3F)cncc2N2CC[C@H](F)C2)cn1	Activity [14]: 92%
99		110	CC(C)c1ccc(NC(=O)c2c(-c3ccc(Cl)cc3)cccc2N2CCOCC2)cn1	
98	86		CC(C)c1ccc(NC(=O)c2c(-c3ccco3)ncnc2N2CC[C@H](F)C2)cn1	
140		257	CC(C)c1ccc(NC(=O)c2c(-c3ccc(Cl)cc3)ncnc2N2CCCC2)cn1	
